In ChEMBL document CHEMBL4052694, “Discovery of novel 5-oxa-2,6-diazaspiro[3.4]oct-6-ene derivatives as potent, selective, and orally available somatostatin receptor subtype 5 (SSTR5) antagonists for treatment of type 2 diabetes mellitus” (Bioorg Med Chem, 2017):
Values after ≈ are worked out from the molar mass of the structure shown. Active and inactive are the calls of the source. No cut-off for these calls is given here.

Columns and labels:
[1] = target: Somatostatin receptor type 5 (Homo sapiens, UniProt P35346); assay: Antagonist activity at human SSTR5 expressed in CHO cells assessed as inhibition of SST14-induced forskolin-stimulated intracellular cAMP level incubated for 15 mins followed by forskolin stimulation for 30 mins by HTRF assay; type: functional, cell-based
Somatostatin receptor type 5 (Homo sapiens, UniProt P35346), sequence (P35346 whole entry): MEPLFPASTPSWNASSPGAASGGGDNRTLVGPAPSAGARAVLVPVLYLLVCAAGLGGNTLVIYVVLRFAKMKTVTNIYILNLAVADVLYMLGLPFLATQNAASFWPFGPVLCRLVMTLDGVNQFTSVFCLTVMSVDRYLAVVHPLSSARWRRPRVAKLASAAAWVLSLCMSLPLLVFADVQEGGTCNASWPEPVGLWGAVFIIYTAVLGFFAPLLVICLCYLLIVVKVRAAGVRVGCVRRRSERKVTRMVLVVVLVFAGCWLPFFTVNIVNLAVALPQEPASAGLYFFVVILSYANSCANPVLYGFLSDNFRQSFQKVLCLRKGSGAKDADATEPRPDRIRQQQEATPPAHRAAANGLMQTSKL

[2] = target: T1, Somatostatin receptor type 5 (Mus musculus, UniProt O08858); assay: Antagonist activity at mouse SSTR5 expressed in CHO cells assessed as inhibition of SST14-induced forskolin-stimulated intracellular cAMP level incubated for 15 mins followed by forskolin stimulation for 30 mins by HTRF assay; type: functional, cell-based
T1 sequence (O08858 whole entry): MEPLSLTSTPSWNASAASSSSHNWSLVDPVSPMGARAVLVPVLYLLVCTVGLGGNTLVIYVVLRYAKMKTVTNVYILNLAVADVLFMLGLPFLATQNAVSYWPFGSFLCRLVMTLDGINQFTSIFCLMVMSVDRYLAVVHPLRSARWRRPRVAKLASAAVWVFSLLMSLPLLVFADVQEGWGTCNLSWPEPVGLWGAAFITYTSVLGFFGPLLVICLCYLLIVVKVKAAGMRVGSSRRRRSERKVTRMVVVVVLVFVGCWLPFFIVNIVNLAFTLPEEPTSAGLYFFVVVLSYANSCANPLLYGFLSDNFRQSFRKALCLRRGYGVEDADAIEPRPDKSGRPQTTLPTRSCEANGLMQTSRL

[3] = 1-octanol/aqueous buffer solution partition coefficient, log D of the compound at pH 7.4 by UV-vis/HPLC method; type: physicochemical
Outline: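 Octanol/buffer partition coefficient at pH 7.4, estimated chromatographically by HPLC with UV–vis detection, using conditions adapted from a published method.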

hERG (KCNH2) = hERG (KCNH2) (Homo sapiens, UniProt Q12809); assay: Inhibition of human ERG expressed in CHO cells assessed as decrease in peak tail current at 30 uM after 5 mins at -80 mV holding potential by patch clamp assay relative to control; type: cell-based; settings: CHO cells expressing human ERG
hERG (KCNH2), sequence (Q12809 whole entry): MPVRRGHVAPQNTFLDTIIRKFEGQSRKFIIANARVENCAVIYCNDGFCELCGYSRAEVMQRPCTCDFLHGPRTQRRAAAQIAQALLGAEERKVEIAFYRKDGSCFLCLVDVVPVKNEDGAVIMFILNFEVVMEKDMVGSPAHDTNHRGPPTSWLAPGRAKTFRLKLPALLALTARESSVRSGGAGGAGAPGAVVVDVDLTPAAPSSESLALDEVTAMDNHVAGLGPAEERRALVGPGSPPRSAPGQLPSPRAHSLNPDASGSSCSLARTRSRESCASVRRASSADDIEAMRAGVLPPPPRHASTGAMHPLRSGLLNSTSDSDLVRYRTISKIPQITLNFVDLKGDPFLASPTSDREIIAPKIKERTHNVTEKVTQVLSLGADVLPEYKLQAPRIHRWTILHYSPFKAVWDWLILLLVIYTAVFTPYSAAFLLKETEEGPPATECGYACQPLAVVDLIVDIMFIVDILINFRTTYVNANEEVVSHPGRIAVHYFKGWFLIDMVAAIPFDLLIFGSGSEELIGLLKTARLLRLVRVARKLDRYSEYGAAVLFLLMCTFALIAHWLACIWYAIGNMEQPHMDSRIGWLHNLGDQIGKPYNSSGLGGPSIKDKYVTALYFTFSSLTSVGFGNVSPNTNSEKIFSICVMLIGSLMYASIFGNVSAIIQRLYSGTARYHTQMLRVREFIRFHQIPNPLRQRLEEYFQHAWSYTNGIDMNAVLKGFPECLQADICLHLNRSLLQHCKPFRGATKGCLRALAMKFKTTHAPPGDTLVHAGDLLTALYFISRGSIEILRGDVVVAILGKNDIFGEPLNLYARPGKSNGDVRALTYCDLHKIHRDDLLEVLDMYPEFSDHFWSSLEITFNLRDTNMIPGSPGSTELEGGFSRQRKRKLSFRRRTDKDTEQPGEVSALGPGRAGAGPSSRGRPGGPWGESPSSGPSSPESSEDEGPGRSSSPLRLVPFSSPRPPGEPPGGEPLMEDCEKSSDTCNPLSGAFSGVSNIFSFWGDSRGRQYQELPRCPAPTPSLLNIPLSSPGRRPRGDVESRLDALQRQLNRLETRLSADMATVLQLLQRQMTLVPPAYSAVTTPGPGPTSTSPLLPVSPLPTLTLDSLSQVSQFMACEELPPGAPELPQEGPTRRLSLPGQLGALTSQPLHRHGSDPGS
Outline: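 hERG-expressing CHO cells grown at 32 °C in Ham's F-12 with 10% FBS and Geneticin. Population patch clamp, perforated with 100 µg/mL amphotericin B. PBS with Ca/Mg outside; 140 mM KCl, 2 mM MgCl2, 1 mM EGTA, 20 mM HEPES pH 7.3 inside. Holding -80 mV, step to 40 mV for 2 s, then -50 mV for 2 s. Peak tail current compared before and after 5 min with compound at 30 µM, n = 4.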

[4] = Solubility of the compound in aqueous buffer solution at pH 6.8 after 18 hrs by HPLC analysis; type: physicochemical
Outline: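 0.4 mg compound in 0.4 mL aqueous buffer, pH 6.8 (Japanese Pharmacopoeia second disintegration fluid). Shaken at 500 rpm at 37 °C for 18 h, then filtered; dissolved concentration measured by HPLC.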

[5] = target: Somatostatin receptor type 2 (Homo sapiens) (UniProt P30874); assay: Inhibition of human SSTR2 at 10 uM by radioligand binding assay relative to control
Somatostatin receptor type 2 (Homo sapiens), sequence (P30874 whole entry): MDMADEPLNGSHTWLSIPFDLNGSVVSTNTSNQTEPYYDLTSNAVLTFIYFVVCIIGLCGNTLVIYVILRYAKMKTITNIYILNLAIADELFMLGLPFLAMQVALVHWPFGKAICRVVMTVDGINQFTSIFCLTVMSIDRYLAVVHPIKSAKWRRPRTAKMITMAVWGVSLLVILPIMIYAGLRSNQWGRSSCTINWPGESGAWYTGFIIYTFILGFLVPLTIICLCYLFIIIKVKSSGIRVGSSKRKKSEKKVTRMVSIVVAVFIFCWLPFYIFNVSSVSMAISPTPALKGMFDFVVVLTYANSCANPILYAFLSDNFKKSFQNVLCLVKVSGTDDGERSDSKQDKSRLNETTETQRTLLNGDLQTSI

[6] = target: Somatostatin receptor type 4 (Homo sapiens) (UniProt P31391); assay: Inhibition of human SSTR4 at 10 uM by radioligand binding assay relative to control
Somatostatin receptor type 4 (Homo sapiens), sequence (P31391 whole entry): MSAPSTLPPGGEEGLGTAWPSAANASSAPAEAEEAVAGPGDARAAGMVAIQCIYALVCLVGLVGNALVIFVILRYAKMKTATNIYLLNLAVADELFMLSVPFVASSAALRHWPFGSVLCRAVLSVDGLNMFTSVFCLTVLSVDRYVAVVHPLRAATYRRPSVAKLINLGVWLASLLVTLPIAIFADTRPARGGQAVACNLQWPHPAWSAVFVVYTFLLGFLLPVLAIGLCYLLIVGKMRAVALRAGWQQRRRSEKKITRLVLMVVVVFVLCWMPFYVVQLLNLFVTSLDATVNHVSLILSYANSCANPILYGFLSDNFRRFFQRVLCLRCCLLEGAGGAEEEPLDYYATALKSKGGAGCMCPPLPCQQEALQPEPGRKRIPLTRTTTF

Mus musculus [7] = assay: Antidiabetic activity in HFD-fed C57BL/6J mouse assessed as decrease in blood glucose level at 100 mg/kg, po pretreated for 1 hr followed by glucose challenge after 1 hr of compound dosing measured up to 120 mins post glucose challenge by OGTT; type: functional, organism-based
Outline: (§1)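 Male C57BL/6J mice on high-fat diet for ten days. Fasted from morning and grouped by weight and blood glucose at 4 h. Vehicle (0.5% methylcellulose) or compound given orally at 5.5 h; oral glucose 5 g/kg given 1 h later.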

[8] = Total clearance in ICR mouse at 0.1 mg/kg, iv administered as cassette dose by LC/MS/MS analysis; type: ADME, organism-based; settings: in vivo
Outline: (§2)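 Non-fasted male ICR mice, 8 weeks old, n = 3, dosed by cassette: 0.1 mg/kg iv, or 1 mg/kg po as a suspension in 0.5% methylcellulose. Plasma deproteinized with acetonitrile and measured by LC/MS/MS. AUC taken over 0–8 h.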

[9] = Oral bioavailability in ICR mouse at 1 mg/kg administered as cassette dose by LC/MS/MS analysis; type: ADME, organism-based; settings: in vivo; outline: as §2
[10] = Intrinsic clearance in mouse liver microsomes at 1 uM after 15 to 30 mins in presence of NADPH by LC/MS/MS analysis; type: ADME, microsome; settings: read-out: CLH
Outline: (§3)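 Liver microsomes at 0.2 mg/mL protein in 50 mM potassium phosphate buffer pH 7.4 with compound at 1 µM. Reaction started with an NADPH-generating system (5 mM MgCl2, 5 mM glucose-6-phosphate, 0.5 mM β-NADP+, 1.5 U/mL G6PDH). Stopped with acetonitrile at 15 and 30 min; analysed by LC/MS/MS. Metabolic velocity taken from the slope of concentration versus time.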

Mus musculus [11] = assay: Antidiabetic activity in HFD-fed SSTR5 knockout C57BL/6J mouse assessed as decrease in blood glucose level administered po pretreated for 1 hr followed by glucose challenge after 1 hr of compound dosing measured up to 120 mins post glucose challenge by OGTT; type: functional, organism-based
Mus musculus [12] = assay: Antidiabetic activity in HFD-fed C57BL/6J mouse assessed as decrease in blood glucose level administered po pretreated for 1 hr followed by glucose challenge after 1 hr of compound dosing measured up to 120 mins post glucose challenge by OGTT; type: functional, organism-based
Outline: (§4)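 Male C57BL/6J mice on high-fat diet for ten days. Fasted overnight and grouped by weight and blood glucose at 12.5 h. Compound given orally at 1, 3, 10 or 30 mg/kg in 0.5% methylcellulose at 15 h; oral glucose 5 g/kg at 16 h.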

[13] = Intrinsic clearance in human liver microsomes at 1 uM after 15 to 30 mins in presence of NADPH by LC/MS/MS analysis; type: ADME, microsome; settings: read-out: CLH; outline: as §3
[14] = AUC (0 to 8 hrs) in ICR mouse at 1 mg/kg, po administered as cassette dose by LC/MS/MS analysis; type: ADME, organism-based; set-up: dose 1 mg/kg, time < 8 hr, route oral; settings: in vivo; outline: as §2
Mus musculus [15] = assay: Antidiabetic activity in HFD-fed C57BL/6J mouse assessed as increase in insulin secretion at 100 mg/kg, po pretreated for 1 hr followed by glucose challenge after 1 hr of compound dosing measured up to 120 mins post glucose challenge by OGTT
[16] = Volume of distribution at steady state in ICR mouse at 0.1 mg/kg, iv administered as cassette dose by LC/MS/MS analysis; type: ADME, organism-based; settings: in vivo, read-out: Vdss; outline: as §2
Mus musculus [17] = assay: Toxicity in HFD-fed C57BL/6J mouse assessed as induction of hypoglycemia at 100 mg/kg, po after 1 hr; type: organism-based; settings: in vivo
Mus musculus [18] = assay: Antidiabetic activity in HFD-fed C57BL/6J mouse assessed as decrease in blood glucose AUC at 100 mg/kg, po pretreated for 1 hr followed by glucose challenge after 1 hr of compound dosing measured up to 120 mins post glucose challenge by OGTT; type: functional, organism-based; outline: as §1
[19] = target: Somatostatin receptor type 3 (Homo sapiens) (UniProt P32745); assay: Inhibition of human SSTR3 at 10 uM by radioligand binding assay relative to control
Somatostatin receptor type 3 (Homo sapiens), sequence (P32745 whole entry): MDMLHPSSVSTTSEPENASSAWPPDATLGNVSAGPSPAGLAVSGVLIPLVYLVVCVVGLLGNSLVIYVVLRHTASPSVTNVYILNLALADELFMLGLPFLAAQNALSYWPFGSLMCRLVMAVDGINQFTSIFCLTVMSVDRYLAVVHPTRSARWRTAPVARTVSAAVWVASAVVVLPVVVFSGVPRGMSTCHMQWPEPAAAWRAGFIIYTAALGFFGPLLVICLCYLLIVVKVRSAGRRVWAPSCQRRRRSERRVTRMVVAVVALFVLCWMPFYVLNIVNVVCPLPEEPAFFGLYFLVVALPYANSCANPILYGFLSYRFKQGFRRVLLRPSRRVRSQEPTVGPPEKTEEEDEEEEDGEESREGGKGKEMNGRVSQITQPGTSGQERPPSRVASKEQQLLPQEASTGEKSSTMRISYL

[20] = Tmax in ICR mouse at 1 mg/kg, po administered as cassette dose by LC/MS/MS analysis; type: ADME, organism-based; settings: in vivo; outline: as §2
[21] = target: Somatostatin receptor type 1 (Homo sapiens) (UniProt P30872); assay: Inhibition of human SSTR1 at 10 uM by radioligand binding assay relative to control
Somatostatin receptor type 1 (Homo sapiens), sequence (P30872 whole entry): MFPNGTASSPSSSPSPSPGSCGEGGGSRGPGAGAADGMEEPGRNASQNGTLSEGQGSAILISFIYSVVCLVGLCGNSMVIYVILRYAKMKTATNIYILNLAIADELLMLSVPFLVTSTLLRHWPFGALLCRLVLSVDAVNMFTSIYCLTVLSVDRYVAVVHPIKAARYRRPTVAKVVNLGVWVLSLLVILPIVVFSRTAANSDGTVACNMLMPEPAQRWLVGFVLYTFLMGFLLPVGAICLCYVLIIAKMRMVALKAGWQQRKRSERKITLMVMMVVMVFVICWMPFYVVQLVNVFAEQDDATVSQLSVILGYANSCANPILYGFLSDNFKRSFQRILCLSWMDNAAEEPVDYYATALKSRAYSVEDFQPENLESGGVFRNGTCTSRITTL

[22] = Cmax in ICR mouse at 1 mg/kg, po administered as cassette dose by LC/MS/MS analysis; type: ADME, organism-based; set-up: dose 1 mg/kg, route oral; settings: in vivo; outline: as §2
Mus musculus [23] = assay: Antidiabetic activity in HFD-fed C57BL/6J mouse assessed as decrease in blood glucose level at 10 mg/kg, po pretreated for 1 hr followed by glucose challenge by OGTT; type: functional, organism-based; outline: as §4
Mus musculus [24] = assay: Toxicity in HFD-fed C57BL/6J mouse assessed as induction of hypoglycemia at 10 mg/kg, po after 1 hr; type: organism-based; settings: in vivo
Mus musculus [25] = assay: Antidiabetic activity in HFD-fed C57BL/6J mouse assessed as increase in insulin secretion at 10 mg/kg, po pretreated for 1 hr followed by glucose challenge by OGTT; type: functional, organism-based
Mus musculus [26] = assay: Antidiabetic activity in HFD-fed C57BL/6J mouse assessed as decrease in blood glucose AUC at 10 mg/kg, po pretreated for 1 hr followed by glucose challenge after 1 hr of compound dosing measured up to 120 mins post glucose challenge by OGTT; type: functional, organism-based; outline: as §4
Mus musculus [27] = assay: Antidiabetic activity in HFD-fed C57BL/6J mouse assessed as increase in insulin secretion at 30 mg/kg, po pretreated for 1 hr followed by glucose challenge by OGTT; type: functional, organism-based
Mus musculus [28] = assay: Antidiabetic activity in HFD-fed C57BL/6J mouse assessed as decrease in blood glucose AUC at 30 mg/kg, po pretreated for 1 hr followed by glucose challenge after 1 hr of compound dosing measured up to 120 mins post glucose challenge by OGTT; type: functional, organism-based; outline: as §4
Mus musculus [29] = assay: Antidiabetic activity in HFD-fed C57BL/6J mouse assessed as decrease in blood glucose level at 30 mg/kg, po pretreated for 1 hr followed by glucose challenge by OGTT; type: functional, organism-based; outline: as §4

Compound	IC50 [1] [nM]	IC50 [2] [nM]	logD [3]	inhibition at 5 min, 30 µM (hERG (KCNH2)) [%]	other results
CCOc1cc(CN2CC3(CC(c4ccccc4)=NO3)C2)cc(OCC)c1-c1ccc(F)cc1	2800	980	–	–	–
CCOc1cc(C(C)N2CC3(CC(c4ccc(C(=O)O)cc4)=NO3)C2)cc(OCC)c1-c1ccc(F)cc1 (configuration not stated)	95	2000	3.6	14	–
CCOc1cc(CN2CC3(CC(c4ccc(CO)cc4)=NO3)C2)cc(OCC)c1-c1ccc(F)cc1	1000	430	–	–	–
CCOc1cc(CN2CC3(CC(N4CC(C(=O)O)C4)=NO3)C2)cc(OCC)c1-c1ccc(F)cc1	200	120	2.9	8.1	–
CCOc1cc(CN2CC3(CC(c4cccc(C(=O)O)c4)=NO3)C2)cc(OCC)c1-c1ccc(F)cc1	550	260	–	–	–
CCOc1cc(CN2CC3(CC(c4ccc(C(=O)O)cc4C)=NO3)C2)cc(OCC)c1-c1ccc(F)cc1	140	21	3.5	18	–
CCOc1cc(CN2CC3(CC(c4ccc(CC(=O)O)cc4)=NO3)C2)cc(OCC)c1-c1ccc(F)cc1	220	74	–	–	–
CCOc1cc(CN2CC3(CC(N4CCC(C(=O)O)CC4)=NO3)C2)cc(OCC)c1-c1ccc(F)cc1	–	–	–	5.6	solubility at 18 h [4]: 260 µg/mL (≈ 508 µM); inhibition [5]: 8%; inhibition [6]: 10%; Activity (Mus musculus [7]): Active; clearance [8]: 29.3 mL/min/kg; bioavailability [9]: 58%; microsomal CLint at 1 µM [10]: 19 µL/min/mg; Activity (Mus musculus [11]): inactive; Activity (Mus musculus [12]): Dose-dependent effect; microsomal CLint at 1 µM [13]: < 10 µL/min/mg; AUC(0-t) at 8 h [14]: 332 ng·h/mL; Activity (Mus musculus [15]): Active; Vd [16]: 3.05 L/kg; Activity (Mus musculus [17]): Non-Toxic; Activity (Mus musculus [18]): Active; inhibition [19]: 14%; Tmax [20]: 2 h; inhibition [21]: 11%; Cmax [22]: 74.8 ng/mL
CCOc1cc(CN2CC3(CC(N4CCC(C(=O)O)C4)=NO3)C2)cc(OCC)c1-c1ccc(F)cc1 (configuration not stated)	190	48	2.9	17	–
CCOc1cc(CN2CC3(CC(c4ccc(C(=O)O)cc4)=NO3)C2)cc(OCC)c1-c1ccc(F)cc1	9	33	3.3	65	solubility at 18 h [4]: 1.3 µg/mL (≈ 2.58 µM)
COc1ccc(Cl)cc1C(=O)NCCc1ccc(S(=O)(=O)NC(=O)NC2CCCCC2)cc1 [GLYBURIDE]	–	–	–	–	Activity (Mus musculus [23]): Active; Activity (Mus musculus [24]): Toxic; Activity (Mus musculus [25]): Active; Activity (Mus musculus [26]): Active
CCOc1cc(CN2CC3(CC(c4ccc(C(N)=O)cc4)=NO3)C2)cc(OCC)c1-c1ccc(F)cc1	150	150	–	–	–
CCOc1cc(CN2CC3(CC([C@H]4CC[C@H](C(=O)O)CC4)=NO3)C2)cc(OCC)c1-c1ccc(F)cc1	30	38	3.2	15	–
CCOc1cc(CN2CC3(CC(c4ccc(C(=O)O)cn4)=NO3)C2)cc(OCC)c1-c1ccc(F)cc1	61	20	–	–	–
CCOc1cc(C(=O)N2CC3(CC(c4ccc(C(=O)O)cc4)=NO3)C2)cc(OCC)c1-c1ccc(F)cc1	> 10000	> 10000	2.8	7.9	–
CCOc1cc(CN2CC3(CC(c4ccc(C(=O)O)cc4Cl)=NO3)C2)cc(OCC)c1-c1ccc(F)cc1	46	31	3.5	40	–
CCOc1cc(CN2CC3(CC(c4ccccc4C(=O)O)=NO3)C2)cc(OCC)c1-c1ccc(F)cc1	> 10000	> 10000	3.1	4.5	–
CCOc1cc(CN2CC3(CC(CCC(=O)O)=NO3)C2)cc(OCC)c1-c1ccc(F)cc1	3200	220	–	–	–
Cn1c(=O)cc(N2CCC[C@@H](N)C2)n(Cc2ccccc2C#N)c1=O	–	–	–	–	Activity (Mus musculus [27]): Active; Activity (Mus musculus [28]): Active; Activity (Mus musculus [29]): Active
CCOc1cc(CN2CC3(CC([C@H]4CC[C@@H](C(=O)O)CC4)=NO3)C2)cc(OCC)c1-c1ccc(F)cc1	130	210	3.3	33	–
